In article PMC2606940 (The Journal of General Physiology, 2009):
Positions count from the first letter of the chain named. Where two headings read alike, the source gives them in different places.

Assays:
CLC-0 E166K mutant = molecular target: T1, CLC-0 E166K mutant (Torpedo marmorata, UniProt P21564, C212S/E166K); format: cell-based; conditions: for IC50: read-out: Apparent affinity (K1/2)
T1 sequence (P21564 1-805 E166K/C212S): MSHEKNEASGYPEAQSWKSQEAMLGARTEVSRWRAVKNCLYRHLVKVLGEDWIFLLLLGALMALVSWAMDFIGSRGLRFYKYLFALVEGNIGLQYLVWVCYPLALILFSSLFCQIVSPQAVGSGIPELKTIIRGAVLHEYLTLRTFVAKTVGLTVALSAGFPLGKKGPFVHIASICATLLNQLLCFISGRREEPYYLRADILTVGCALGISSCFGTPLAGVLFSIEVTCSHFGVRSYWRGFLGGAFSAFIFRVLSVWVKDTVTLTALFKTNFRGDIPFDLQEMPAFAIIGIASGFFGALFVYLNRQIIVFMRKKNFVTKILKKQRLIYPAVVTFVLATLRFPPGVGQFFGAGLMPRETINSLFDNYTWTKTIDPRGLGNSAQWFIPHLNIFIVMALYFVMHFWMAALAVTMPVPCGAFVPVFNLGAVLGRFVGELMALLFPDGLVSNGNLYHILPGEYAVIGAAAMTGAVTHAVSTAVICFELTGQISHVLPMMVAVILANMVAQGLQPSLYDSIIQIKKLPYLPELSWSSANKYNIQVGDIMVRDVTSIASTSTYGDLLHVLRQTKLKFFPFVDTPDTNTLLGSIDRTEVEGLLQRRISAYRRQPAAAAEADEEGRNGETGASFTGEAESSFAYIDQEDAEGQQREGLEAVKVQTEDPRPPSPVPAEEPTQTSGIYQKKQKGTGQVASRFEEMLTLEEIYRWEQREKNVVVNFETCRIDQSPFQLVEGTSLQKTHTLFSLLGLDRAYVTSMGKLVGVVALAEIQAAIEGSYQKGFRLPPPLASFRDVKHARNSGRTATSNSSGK
Outline: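 CLC-0 mutants in the C212S background were transfected into HEK293 cells with lipofectamine and recorded 1–3 d later as excised inside-out patches. Both sides held 130 mM NaCl, 5 mM MgCl2, 10 mM HEPES and 1 mM EGTA, pH 7.4. CPA was perfused continuously onto the cytoplasmic face. Steady-state current over the last 10 ms was normalized to bracketing blocker-free controls and fitted to a Langmuir function for K1/2. Values are mean ± SEM of ~4–6 patches.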

CLC-0 E166A mutant = molecular target: T2, CLC-0 E166A mutant (Torpedo marmorata, UniProt P21564, C212S/E166A); format: cell-based; conditions: for IC50: read-out: Apparent affinity (K1/2)
T2 sequence (P21564 1-805 E166A/C212S): T1 sequence (P21564 1-805 E166K/C212S) with K166A
Outline: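 HEK293 cells expressed C212S-background CLC-0 mutants and were recorded 1–3 d post-transfection as inside-out patches in symmetrical 130 mM NaCl, 10 mM HEPES, pH 7.4. CPA, fatty acids or alkyl sulfates flowed continuously on the cytoplasmic side. C10–C12 compounds were diluted into bath solution from 10 mM DMSO stocks. Test steps ran from +80 to −160 mV after a +80 mV prepulse. Steady-state current was normalized to the mean of pre- and post-blocker controls, and a Langmuir K1/2 was taken at each voltage from ~4–6 patches.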

| K1/2 (range in words) (CLC-0 E166A mutant; −140 mV (Fig. 10 C)) | Compound | block of current (CLC-0 E166K mutant; 0.3 mM CPA, −160 mV) [%] | IC50 (CLC-0 E166K mutant; −80 mV) [µM] | IC50 (CLC-0 E166K mutant; −100 mV) [µM] | IC50 (CLC-0 E166K mutant; −120 mV) [µM] | IC50 (CLC-0 E166K mutant; −140 mV) [µM] | IC50 (CLC-0 E166K mutant; −160 mV) [µM] | block of current (CLC-0 E166A mutant; 10 μM) [%] | inhibition of current (CLC-0 E166A mutant; 300 μM CPA, −160 mV) [%] | IC50 (CLC-0 E166A mutant; −40 mV) [µM] | IC50 (CLC-0 E166A mutant; −60 mV) [µM] | IC50 (CLC-0 E166A mutant; −80 mV) [µM] | IC50 (CLC-0 E166A mutant; −100 mV) [µM] | IC50 (CLC-0 E166A mutant; −120 mV) [µM] | IC50 (CLC-0 E166A mutant; −140 mV) [µM] | IC50 (CLC-0 E166A mutant; −160 mV) [µM] | saturated value of 1/τ of current inhibition (CLC-0 E166A mutant; voltage step +80 to −160 mV) [s⁻¹] |
| --- | --- | --- | --- | --- | --- | --- | --- | --- | --- | --- | --- | --- | --- | --- | --- | --- | --- |
|  | O=C(O)COc1ccc(Cl)cc1 [CPA, p-chlorophenoxy acetate] | ~10 | 21300 ± 900 | 15600 ± 700 | 11300 ± 500 | 7990 ± 350 | 5620 ± 270 | ~50 | ~95 | 337 ± 19 | 162 ± 9 | 82 ± 4 | 46 ± 2 | 25 ± 2 | 15 ± 1 | 10 ± 1 | 1561 |
| low μM range | CCCCCCCC(=O)O [octanoate] |  | 29200 ± 530 | 21600 ± 540 | 15400 ± 500 | 10600 ± 450 | 7240 ± 330 |  |  | 64.3 ± 3.7 | 29.7 ± 1.4 | 15.7 ± 0.7 | 8.2 ± 0.2 | 4.7 ± 0.2 | 2.8 ± 0.2 | 1.9 ± 0.1 |  |
